Results from ChEMBL document CHEMBL3351863, “Optimization of 2-phenyl-pyrimidine-4-carboxamides towards potent, orally bioavailable and selective P2Y(12) antagonists for inhibition of platelet aggregation” (Bioorg Med Chem Lett, 2014).

Experiments:
Platelet [1] = assay: Inhibition of ADP-induced platelet aggregation in human platelet rich plasma by in-vitro light transmission aggregometry assay; type: functional; conditions: Homo sapiens, Platelet, Plasma
In short: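 Human platelet-rich plasma incubated with compound, aggregation induced by 3 µM ADP and read by light transmission aggregometry; IC₅₀ derived from concentration–response curve.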

Cytochrome P450 2D6 = Cytochrome P450 2D6 (Homo sapiens, UniProt P10635); assay: Inhibition of CYP2D6 in human liver microsomes assessed as reduction in dextromethorphan-O demethylation; type: ADME
Cytochrome P450 3A4 [2] = biological target: T1, Cytochrome P450 3A4 (Homo sapiens, UniProt P08684); assay: Inhibition of CYP3A4 in human liver microsomes assessed as reduction in testosterone 6beta-hydroxylation; type: ADME
[3] = Potency shift, ratio of IC50 for inhibition of ADP-induced platelet aggregation in human platelet rich plasma to IC50 for displacement of [3H]-2-methyl-thio-adenosine 5'-diphosphate from human recombinant P2Y12 expressed in CHO cell membranes
P2Y purinoceptor 12 = P2Y purinoceptor 12 (Homo sapiens, UniProt Q9H244); assay: Displacement of [3H]-2-methyl-thio-adenosine 5'-diphosphate from human recombinant P2Y12 expressed in CHO cell membranes by scintillation counting method
In short: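 CHO cells expressing recombinant P2Y₁₂ receptors, incubated with tritium-labeled 2-methyl-thio-adenosine 5'-diphosphate plus test compound; IC₅₀ from displacement curves, each point in triplicate; reference compound run with every compound set, and set re-analyzed if its IC₅₀ fell outside pre-set 95% confidence interval.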

[4] = Solubility in basic pH; type: physicochemical
[5] = biological target: Voltage-gated inwardly rectifying potassium channel KCNH2 (Homo sapiens, UniProt Q12809); assay: Inhibition of human ERG expressed in HEK cells by patch-clamp assay; type: cell-based; conditions: hek293
Cytochrome P450 3A4 [6] = biological target: T1, Cytochrome P450 3A4; assay: Inhibition of CYP3A4 in human liver microsomes assessed as reduction in midazolam 1'-hydroxylation; type: ADME
[7] = Solubility in neutral pH; type: physicochemical
Platelet [8] = assay: Inhibition of ADP-induced platelet aggregation in human platelet rich plasma assessed as remaining activity at 500 nM by in-vitro light transmission aggregometry assay; type: functional
In short: (§1)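 Light transmission aggregometry in human platelet-rich plasma; compound incubated, aggregation triggered with 3 µM ADP; remaining activity (RA) recorded at a single compound level (1000, 500 or 100 nM).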

Liver microsome [9] = assay: Metabolic stability assay in rat liver microsomes assessed as parent drug disappearance at 1 uM after 20 mins by HPLC and mass spectrometry method; type: ADME
Liver microsome [10] = assay: Metabolic stability assay in human liver microsomes assessed as parent drug disappearance at 1 uM after 20 mins by HPLC and mass spectrometry method; type: ADME
Cytochrome P450 2C9 = Cytochrome P450 2C9 (Homo sapiens, UniProt P11712); assay: Inhibition of CYP2C9 in human liver microsomes assessed as reduction in diclofenac 4'-hydroxylation; type: ADME
Platelet [11] = assay: Inhibition of ADP-induced platelet aggregation in human platelet rich plasma assessed as remaining activity at 100 nM by in-vitro light transmission aggregometry assay; type: functional; in short: as §1

Cytochrome P450 2C9, sequence (P11712 whole entry): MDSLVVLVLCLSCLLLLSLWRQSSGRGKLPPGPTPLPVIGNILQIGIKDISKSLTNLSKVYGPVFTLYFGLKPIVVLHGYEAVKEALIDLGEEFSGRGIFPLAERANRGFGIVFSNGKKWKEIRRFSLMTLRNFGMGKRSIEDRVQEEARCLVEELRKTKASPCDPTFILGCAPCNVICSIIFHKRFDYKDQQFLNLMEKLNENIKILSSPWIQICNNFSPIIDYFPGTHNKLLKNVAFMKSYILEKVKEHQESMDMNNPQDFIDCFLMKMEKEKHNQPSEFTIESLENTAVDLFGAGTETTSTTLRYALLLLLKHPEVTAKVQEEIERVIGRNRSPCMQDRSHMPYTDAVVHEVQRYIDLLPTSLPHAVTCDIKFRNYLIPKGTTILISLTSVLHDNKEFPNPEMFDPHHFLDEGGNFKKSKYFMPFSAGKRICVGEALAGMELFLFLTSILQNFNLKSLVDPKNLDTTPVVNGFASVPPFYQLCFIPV
P2Y purinoceptor 12, sequence (Q9H244 whole entry): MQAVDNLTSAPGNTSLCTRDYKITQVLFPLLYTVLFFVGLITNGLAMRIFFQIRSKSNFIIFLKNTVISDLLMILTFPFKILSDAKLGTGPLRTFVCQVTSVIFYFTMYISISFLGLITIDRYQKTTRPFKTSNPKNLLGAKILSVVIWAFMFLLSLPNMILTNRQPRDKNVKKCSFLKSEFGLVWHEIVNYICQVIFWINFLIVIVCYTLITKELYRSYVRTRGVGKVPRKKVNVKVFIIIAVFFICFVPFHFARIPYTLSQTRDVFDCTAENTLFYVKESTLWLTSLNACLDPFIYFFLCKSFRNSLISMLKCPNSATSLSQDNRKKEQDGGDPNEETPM
Cytochrome P450 2D6, sequence (P10635 whole entry): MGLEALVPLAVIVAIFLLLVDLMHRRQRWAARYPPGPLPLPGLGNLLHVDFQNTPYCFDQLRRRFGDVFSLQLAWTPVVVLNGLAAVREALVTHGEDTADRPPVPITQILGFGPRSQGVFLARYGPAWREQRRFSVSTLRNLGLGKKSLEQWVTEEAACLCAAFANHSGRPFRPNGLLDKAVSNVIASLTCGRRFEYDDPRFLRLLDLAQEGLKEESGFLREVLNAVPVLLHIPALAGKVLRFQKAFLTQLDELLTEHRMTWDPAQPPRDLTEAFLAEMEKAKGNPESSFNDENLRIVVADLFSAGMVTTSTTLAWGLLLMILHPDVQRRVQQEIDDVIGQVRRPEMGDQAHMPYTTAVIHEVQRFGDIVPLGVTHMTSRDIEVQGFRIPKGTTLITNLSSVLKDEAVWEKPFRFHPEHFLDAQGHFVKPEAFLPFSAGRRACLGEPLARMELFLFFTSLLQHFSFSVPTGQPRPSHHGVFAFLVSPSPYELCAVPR
Voltage-gated inwardly rectifying potassium channel KCNH2, sequence (Q12809 whole entry): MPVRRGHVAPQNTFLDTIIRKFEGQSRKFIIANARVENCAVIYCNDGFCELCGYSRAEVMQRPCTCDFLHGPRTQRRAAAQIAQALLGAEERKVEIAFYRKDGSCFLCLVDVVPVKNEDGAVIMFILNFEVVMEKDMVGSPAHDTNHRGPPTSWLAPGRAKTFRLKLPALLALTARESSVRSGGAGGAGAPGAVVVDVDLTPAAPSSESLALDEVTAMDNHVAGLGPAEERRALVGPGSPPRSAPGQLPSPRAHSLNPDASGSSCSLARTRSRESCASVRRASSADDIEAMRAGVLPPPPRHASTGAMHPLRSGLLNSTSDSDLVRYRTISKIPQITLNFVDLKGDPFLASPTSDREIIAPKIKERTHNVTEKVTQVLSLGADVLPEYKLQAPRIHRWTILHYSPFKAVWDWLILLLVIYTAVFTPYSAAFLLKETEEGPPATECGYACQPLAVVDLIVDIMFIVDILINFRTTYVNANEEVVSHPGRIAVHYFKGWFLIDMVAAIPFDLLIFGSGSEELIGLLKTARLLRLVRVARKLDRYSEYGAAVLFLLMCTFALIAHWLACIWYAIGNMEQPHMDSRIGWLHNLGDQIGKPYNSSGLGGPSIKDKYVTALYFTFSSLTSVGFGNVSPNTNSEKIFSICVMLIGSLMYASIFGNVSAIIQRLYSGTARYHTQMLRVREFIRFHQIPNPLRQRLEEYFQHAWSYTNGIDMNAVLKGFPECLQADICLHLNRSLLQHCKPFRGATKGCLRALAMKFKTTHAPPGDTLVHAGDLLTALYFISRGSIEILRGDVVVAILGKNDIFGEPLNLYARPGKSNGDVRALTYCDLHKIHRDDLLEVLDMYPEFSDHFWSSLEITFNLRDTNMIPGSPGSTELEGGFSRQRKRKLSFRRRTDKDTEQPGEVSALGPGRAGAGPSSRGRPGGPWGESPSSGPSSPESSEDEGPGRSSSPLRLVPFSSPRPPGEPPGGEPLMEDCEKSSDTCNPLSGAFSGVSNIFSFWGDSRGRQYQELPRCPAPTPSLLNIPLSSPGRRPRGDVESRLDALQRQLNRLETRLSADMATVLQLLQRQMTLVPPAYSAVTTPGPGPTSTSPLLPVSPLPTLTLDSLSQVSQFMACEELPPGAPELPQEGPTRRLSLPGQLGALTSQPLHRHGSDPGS
T1 sequence (P08684 whole entry): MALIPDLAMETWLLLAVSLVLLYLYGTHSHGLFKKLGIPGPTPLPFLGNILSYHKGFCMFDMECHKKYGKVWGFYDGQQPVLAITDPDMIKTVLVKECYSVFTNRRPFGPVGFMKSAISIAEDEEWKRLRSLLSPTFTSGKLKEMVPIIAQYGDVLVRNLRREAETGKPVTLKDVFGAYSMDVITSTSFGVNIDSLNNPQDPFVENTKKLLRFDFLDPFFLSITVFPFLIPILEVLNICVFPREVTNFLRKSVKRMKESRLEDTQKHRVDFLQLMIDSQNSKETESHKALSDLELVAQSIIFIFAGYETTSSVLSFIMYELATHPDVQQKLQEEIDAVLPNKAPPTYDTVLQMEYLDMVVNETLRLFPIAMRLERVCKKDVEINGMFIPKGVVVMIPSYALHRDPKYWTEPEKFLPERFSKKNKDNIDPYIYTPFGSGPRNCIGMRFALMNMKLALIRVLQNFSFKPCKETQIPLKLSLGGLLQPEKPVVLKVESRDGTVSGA

Compound	IC50 (Platelet [1]) [nM]	inhibition (INH) (Cytochrome P450 2D6)	inhibition (INH) (Cytochrome P450 3A4 [2])	IC50 (P2Y purinoceptor 12) [nM]	solubility [4]	inhibition (INH) (Cytochrome P450 3A4 [6])	solubility [7]	Stability (Liver microsome [9])	Stability (Liver microsome [10])	inhibition (INH) (Cytochrome P450 2C9)	Ratio IC50 [3]	inhibition (INH) [5]	Activity (Platelet [8]) [%]	Activity (Platelet [11]) [%]
CCOC(=O)N1CCN(C(=O)[C@H](CCC(=O)O)NC(=O)c2cc(N3CCCC(O)C3)nc(-c3ccccc3)n2)CC1 (some centres undefined)	73	Not Active	Not Active	21	soluble	Not Active	soluble	Stable	Stable	Not Active	3.5	Not Active	<30	<70
CCCCOC(=O)N1CCN(C(=O)[C@H](CCC(=O)O)NC(=O)c2cc([C@H]3C[C@@H]3COC)nc(-c3ccccc3)n2)CC1 (racemic)	21	Not Active	Not Active	3	soluble	Not Active	soluble	Stable	Stable	Not Active	7	Not Active		
CCOC(=O)N1CCN(C(=O)[C@H](CCC(=O)O)NC(=O)c2cc(-n3cc(C)cn3)nc(-c3ccccc3)n2)CC1	318	Not Active	Not Active	27	soluble	Not Active	soluble	Stable	Stable	Not Active	12	Not Active	30	
CCOC(=O)N1CCN(C(=O)[C@H](CCC(=O)O)NC(=O)c2cc(NC(C)COC)nc(-c3ccccc3)n2)CC1 (some centres undefined)	139	Not Active	Not Active		soluble	Not Active	soluble	Stable	Stable	Not Active	1.4	Not Active	<30	<70
CCOC(=O)N1CCN(C(=O)[C@H](CCC(=O)O)NC(=O)c2cc(NCCCO)nc(-c3ccccc3)n2)CC1		Not Active	Not Active	279	soluble	Not Active	soluble	Stable	Stable	Not Active		Not Active	30	
CCOC(=O)N1CCN(C(=O)[C@H](CCC(=O)O)NC(=O)c2cc(CN3CCCCC3)nc(-c3ccccc3)n2)CC1		Not Active	Not Active	533	soluble	Not Active	soluble	Stable	Stable	Not Active		Not Active		
CCOC(=O)N1CCN(C(=O)[C@H](CCC(=O)O)NC(=O)c2cc(NC(C)C)nc(-c3ccccc3)n2)CC1	724	Not Active	Not Active	95.5	soluble	Not Active	soluble	Stable	Stable	Not Active	7.6	Not Active		
CCOC(=O)N1CCN(C(=O)[C@H](CCC(=O)O)NC(=O)c2cc(NCCN3CCOCC3)nc(-c3ccccc3)n2)CC1		Not Active	Not Active	257	soluble	Not Active	soluble	Stable	Stable	Not Active		Not Active	30	
CCOC(=O)N1CCN(C(=O)[C@H](CCC(=O)O)NC(=O)c2cc(N[C@H]3CC[C@H](O)CC3)nc(-c3ccccc3)n2)CC1		Not Active	Not Active		soluble	Not Active	soluble	Stable	Stable	Not Active		Not Active	30	

More lines, main results first:

IC50 (Platelet [1]) [nM]	inhibition (INH) (Cytochrome P450 2D6)	inhibition (INH) (Cytochrome P450 3A4 [2])	IC50 (P2Y purinoceptor 12) [nM]	solubility [4]	inhibition (INH) (Cytochrome P450 3A4 [6])	solubility [7]	Stability (Liver microsome [9])	Stability (Liver microsome [10])	inhibition (INH) (Cytochrome P450 2C9)	Compound	Ratio IC50 [3]	inhibition (INH) [5]	Activity (Platelet [8]) [%]	Activity (Platelet [11]) [%]
523	Not Active	Not Active	31	soluble	Not Active	soluble	Stable	Stable	Not Active	CCOC(=O)N1CCN(C(=O)[C@H](CCC(=O)O)NC(=O)c2cc(-c3ccc(OC)cc3)nc(-c3ccccc3)n2)CC1	17	Not Active	30	
	Not Active	Not Active	2780	soluble	Not Active	soluble	Stable	Stable	Not Active	CCOC(=O)N1CCN(C(=O)[C@H](CCC(=O)O)NC(=O)c2cc(NCCN(C)C)nc(-c3ccccc3)n2)CC1		Not Active		
	Not Active	Not Active	266	soluble	Not Active	soluble	Stable	Stable	Not Active	CCOC(=O)N1CCN(C(=O)[C@H](CCC(=O)O)NC(=O)c2cc(NS(=O)(=O)c3ccccc3)nc(-c3ccccc3)n2)CC1		Not Active		
	Not Active	Not Active	201	soluble	Not Active	soluble	Stable	Stable	Not Active	CCOC(=O)N1CCN(C(=O)[C@H](CCC(=O)O)NC(=O)c2cc(N3CCCCC3)nc(-c3ccccc3)n2)CC1		Not Active	30	
	Not Active	Not Active		soluble	Not Active	soluble	Stable	Stable	Not Active	CCOC(=O)N1CCN(C(=O)[C@H](CCC(=O)O)NC(=O)c2cc(N3CCOCC3)nc(-c3ccccc3)n2)CC1		Not Active	<30	<70
287	Not Active	Not Active	9	soluble	Not Active	soluble	Stable	Stable	Not Active	CCCCOC(=O)N1CCN(C(=O)[C@H](CCC(=O)O)NC(=O)c2cc([C@H]3C[C@H]3COC)nc(-c3ccccc3)n2)CC1 (racemic)	32	Not Active		
	Not Active	Not Active	291	soluble	Not Active	soluble	Stable	Stable	Not Active	CCOC(=O)N1CCN(C(=O)[C@H](CCC(=O)O)NC(=O)c2cc(N3CCCCC3CN(C)C)nc(-c3ccccc3)n2)CC1 (some centres undefined)		Not Active	30	
	Not Active	Not Active	428	soluble	Not Active	soluble	Stable	Stable	Not Active	CCOC(=O)N1CCN(C(=O)[C@H](CCC(=O)O)NC(=O)c2cc(CN3CCOCC3)nc(-c3ccccc3)n2)CC1		Not Active		
